Test results as given in ChEMBL document CHEMBL4152275, “Discovery of novel small molecule TLR4 inhibitors as potent anti-inflammatory agents” (Eur J Med Chem, 2018).
Each block holds one compound with its values, some of them ahead of it.

Experiments:
[1] = molecular target: T1, Toll-like receptor 4 (Homo sapiens, UniProt O00206); experiment: Antagonist activity at human TLR4 expressed in HEK blue cells coexpressing MD-2/CD14 assessed as inhibition of LPS-induced NF-kappaB activation-mediated SEAP production after 24 hrs; format: cell-based
Procedure, shortened: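 HEK293 cells stably carrying human TLR4, MD-2, CD14 and an NF-κB-inducible SEAP reporter were seeded at 4×10^4/well, grown 24 h, then switched to unsupplemented DMEM. Cells were treated with 20 ng/mL LPS plus compound (1.56–100 µM; from 10 mM DMSO stocks) for 24 h. Supernatant SEAP was read with QUANTI-Blue at OD620 after 15–30 min at 37°C. Two independent experiments in triplicate.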

[2] = tested on: HCN2 channel; experiment: Inhibition of HCN2 (unknown origin) expressed in COS7 cells assessed as amplitude of inward current (I/I0 ratio) at 10 uM at -40 mV holding potential by pach clamp electrophysiology assay; conditions: Homo sapiens
[3] = tested on: HCN4 channel; experiment: Inhibition of HCN4 (unknown origin) expressed in COS7 cells assessed as amplitude of inward current (I/I0 ratio) at 10 uM at -40 mV holding potential by pach clamp electrophysiology assay; conditions: Homo sapiens
[4] = molecular target: T2, Toll-like receptor 4 (Mus musculus) (UniProt Q9QUK6); experiment: Antagonist activity at TLR4 in mouse RAW264.7 cells assessed as inhibition of LPS-induced NO production after 24 hrs by Griess assay; format: cell-based
T2 sequence (whole entry): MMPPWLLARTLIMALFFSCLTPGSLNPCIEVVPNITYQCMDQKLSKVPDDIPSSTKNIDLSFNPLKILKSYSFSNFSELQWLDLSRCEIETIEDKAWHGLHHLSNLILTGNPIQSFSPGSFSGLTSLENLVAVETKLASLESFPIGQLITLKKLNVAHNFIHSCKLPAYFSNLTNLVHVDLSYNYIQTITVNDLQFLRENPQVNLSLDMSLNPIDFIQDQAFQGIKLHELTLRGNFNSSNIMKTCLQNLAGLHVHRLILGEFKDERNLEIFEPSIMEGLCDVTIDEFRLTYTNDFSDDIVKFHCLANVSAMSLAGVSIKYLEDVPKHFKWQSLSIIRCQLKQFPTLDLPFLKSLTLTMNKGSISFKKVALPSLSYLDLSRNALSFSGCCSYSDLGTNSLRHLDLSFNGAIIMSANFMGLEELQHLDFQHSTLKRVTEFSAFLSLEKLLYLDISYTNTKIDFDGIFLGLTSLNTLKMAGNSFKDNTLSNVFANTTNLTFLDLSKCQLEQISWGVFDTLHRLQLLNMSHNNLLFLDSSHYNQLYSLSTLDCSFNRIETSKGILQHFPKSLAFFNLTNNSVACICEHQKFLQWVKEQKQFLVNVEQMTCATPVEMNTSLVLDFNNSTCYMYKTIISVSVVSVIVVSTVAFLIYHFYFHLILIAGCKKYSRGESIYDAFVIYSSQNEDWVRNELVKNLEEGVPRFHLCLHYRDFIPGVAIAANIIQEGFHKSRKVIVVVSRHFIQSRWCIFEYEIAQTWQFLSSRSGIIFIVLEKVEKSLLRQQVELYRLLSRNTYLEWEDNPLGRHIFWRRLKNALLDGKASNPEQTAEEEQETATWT
Procedure, shortened: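 RAW264.7 or BV-2 cells were seeded at 50,000/well in DMEM + 10% FBS with penicillin/streptomycin and pre-incubated 24 h at 37°C, 5% CO2. Medium was replaced with unsupplemented DMEM. Cells were treated with 40 ng/mL LPS plus graded compound for 24 h. Supernatant nitrite was read by Griess reaction (sulfanilic acid/phosphoric acid, then naphthylethylenediamine, 10 min each) against a nitrite standard.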

[5] = molecular target: T1, Toll-like receptor 4; experiment: Antagonist activity at TLR4 in human PBMC assessed as inhibition of LPS-induced TNFalpha production at 20 uM after 24 hrs by ELISA relative to control; format: cell-based
Procedure, shortened: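 Human PBMC at 1×10^6 cells/well in RPMI 1640 were given compound with or without 10 ng/mL LPS for 24 h at 37°C, 5% CO2. Supernatants were frozen at −80°C, then TNF-α was quantified by sandwich ELISA against a recombinant human standard. Each sample was run in triplicate; three independent experiments, mean ± SD.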

[6] = Cytotoxicity against human HEK-Blue cells assessed as decrease in cell viability up to 100 uM after 24 hrs by CCK-8 assay; format: cell-based
Procedure, shortened: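 HEK-Blue hTLR4 cells were incubated with 40 ng/mL LPS and compound (0–100 µM) for 24 h. Viability was measured by CCK-8 absorbance at 450 nm.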

[7] = molecular target: T1, Toll-like receptor 4; experiment: Antagonist activity at human TLR4 expressed in HEK blue cell lysates assessed as inhibition of LPS-induced TLR4 protein expression after 24 hrs by Western blot method
Procedure, shortened: (§1)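 HEK-Blue hTLR4 cells at 1×10^6/well were grown 24 h in DMEM + 10% FBS, then switched to unsupplemented DMEM. Cells were treated with 40 ng/mL LPS and compound (0–20 µM) for 24 h, then lysed on ice. Protein was measured by BCA, run on 10% SDS-PAGE and blotted to PVDF. Blots were probed with anti-TLR4 (overnight, 4°C) with ECL detection; GAPDH served as loading control.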

[8] = molecular target: T1, Toll-like receptor 4; experiment: Antagonist activity at human TLR4 expressed in HEK blue cell lysates assessed as inhibition of LPS-induced TLR4 protein expression at 10 uM after 24 hrs by Western blot method relative to control; procedure, shortened: as §1
[9] = molecular target: Toll-like receptor 4 (Mus musculus) (UniProt Q9QUK6); experiment: Antagonist activity at TLR4 in mouse BV2 cells assessed as inhibition of LPS-induced NO production after 24 hrs by Griess assay
[10] = tested on: HCN2 channel; experiment: Inhibition of HCN2 (unknown origin) expressed in COS7 cells assessed as change in half activation potential at 10 uM at -40 mV holding potential by pach clamp electrophysiology assay; conditions: Homo sapiens
[11] = tested on: HCN4 channel; experiment: Inhibition of HCN4 (unknown origin) expressed in COS7 cells assessed as change in half activation potential at 10 uM at -40 mV holding potential by pach clamp electrophysiology assay; conditions: Homo sapiens
[12] = tested on: HCN2 channel; experiment: Inhibition of HCN2 (unknown origin) expressed in COS7 cells assessed as Tdeact time at 10 uM at -40 mV holding potential measured at +50 mV by pach clamp electrophysiology assay (reference value: 66 +/- 4.2 milliseconds); conditions: Homo sapiens
[13] = tested on: HCN2 channel; experiment: Inhibition of HCN2 (unknown origin) expressed in COS7 cells assessed as Tact time at 10 uM at -40 mV holding potential measured at -120 mV by pach clamp electrophysiology assay (reference value: 242.9 +/- 24 milliseconds); conditions: Homo sapiens
[14] = tested on: HCN4 channel; experiment: Inhibition of HCN4 (unknown origin) expressed in COS7 cells assessed as Tdeact time at 10 uM at -40 mV holding potential measured at +50 mV by pach clamp electrophysiology assay (reference value: 92.9 +/- 9.5 milliseconds); conditions: Homo sapiens
[15] = tested on: HCN4 channel; experiment: Inhibition of HCN4 (unknown origin) expressed in COS7 cells assessed as Tact time at 10 uM at -40 mV holding potential measured at -120 mV by pach clamp electrophysiology assay (reference value: 780.9 +/- 59.2 milliseconds); conditions: Homo sapiens

T1 sequence (O00206 whole entry): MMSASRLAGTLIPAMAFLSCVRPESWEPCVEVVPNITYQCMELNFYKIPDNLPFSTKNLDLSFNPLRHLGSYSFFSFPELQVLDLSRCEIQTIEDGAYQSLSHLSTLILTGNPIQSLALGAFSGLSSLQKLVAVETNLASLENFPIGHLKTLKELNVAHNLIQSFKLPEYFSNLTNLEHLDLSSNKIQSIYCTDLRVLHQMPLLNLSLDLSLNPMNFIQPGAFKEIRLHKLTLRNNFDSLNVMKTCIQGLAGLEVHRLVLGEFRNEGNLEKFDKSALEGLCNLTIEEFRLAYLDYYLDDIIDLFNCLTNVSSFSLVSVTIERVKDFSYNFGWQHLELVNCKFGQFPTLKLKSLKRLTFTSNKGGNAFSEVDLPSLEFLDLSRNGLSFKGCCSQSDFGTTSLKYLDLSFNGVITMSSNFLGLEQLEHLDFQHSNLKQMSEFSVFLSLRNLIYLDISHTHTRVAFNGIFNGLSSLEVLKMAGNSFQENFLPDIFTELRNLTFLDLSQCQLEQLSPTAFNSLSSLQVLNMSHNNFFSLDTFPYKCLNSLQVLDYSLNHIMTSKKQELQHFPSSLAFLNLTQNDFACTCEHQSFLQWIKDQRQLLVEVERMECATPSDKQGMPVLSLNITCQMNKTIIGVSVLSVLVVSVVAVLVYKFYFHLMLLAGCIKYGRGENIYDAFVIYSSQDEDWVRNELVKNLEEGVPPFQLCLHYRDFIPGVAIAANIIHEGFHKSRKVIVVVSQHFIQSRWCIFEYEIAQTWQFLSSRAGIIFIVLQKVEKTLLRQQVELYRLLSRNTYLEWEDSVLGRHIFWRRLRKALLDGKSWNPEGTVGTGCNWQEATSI

IC50 [1]: Not Active
SMILES: O=C1c2ccccc2C(=O)c2cc(NCC(O)COc3cccc4[nH]c5ccccc5c34)ccc21 (stereo not given)

IC50 ([1]; read-out: IC50): 24.7 µM
SMILES: CCCc1ccc(OCCC(O)CN(C)Cc2c(C)nn(Cc3ccccc3Cl)c2C)cc1 (stereo not given)

IC50 ([1]; read-out: IC50): 34.6 µM
SMILES: Cc1nn(Cc2ccccc2F)c(C)c1CN(C)CC(O)COc1cccc2[nH]c3ccccc3c12 (stereo not given)

IC50 [1]: Not Active
Ratio [2]: 1
Ratio [3]: 0.82
SMILES: OC(CNc1ccc(F)cc1)COc1cccc2[nH]c3ccccc3c12 (stereo not given)

IC50 ([1]; read-out: IC50): 54.6 µM
SMILES: CCOc1ccc(OCCC(O)CN(C)Cc2c(C)nn(Cc3ccccc3C)c2C)cc1 (stereo not given)

IC50 [1]: Not Active
SMILES: CCOc1ccc(OCC(O)CNCCOc2ccccc2OC)cc1 (stereo not given)

IC50 ([1]; read-out: IC50): 21.7 µM
SMILES: OC(CNc1ccc(-c2ccccc2)cc1)COc1cccc2[nH]c3ccccc3c12 (stereo not given)

IC50 ([1]; read-out: IC50): 32.5 µM
SMILES: COc1ccccc1OCCNCC(O)CCOc1cccc2[nH]c3ccccc3c12 (stereo not given)

IC50 ([1]; read-out: IC50): 25.9 µM
SMILES: CCOc1ccc(OCCC(O)CN(C)Cc2c(C)nn(Cc3ccc(Cl)cc3)c2C)cc1 (stereo not given)

IC50 ([1]; read-out: IC50): 33.2 µM
SMILES: COc1ccccc1OCCNCC(O)COc1cccc2[nH]c3ccccc3c12 (stereo not given) [CARVEDILOL]

IC50 [1]: Not Active
SMILES: C/N=C/c1cn(CC(O)COc2cccc3[nH]c4ccccc4c23)cn1 (stereo not given)

IC50 [1]: Not Active
SMILES: CCOc1ccc(OCCC(O)CN(C)Cc2c(C)nn(Cc3ccccc3Cl)c2C)cc1 (stereo not given)

IC50 ([1]; read-out: IC50): 12.4 µM
inhibition [4]: Dose-dependent effect
inhibition [5]: 80%
inhibition [7]: Dose-dependent effect
inhibition [8]: > 90%
inhibition [9]: Dose-dependent effect
V1/2 [10]: -21.4 mV
V1/2 [11]: -28.8 mV
Ratio [2]: 0.7
Ratio [3]: 0.5
TIME [12]: 1.47e-05 h
TIME [13]: 0.000248 h
TIME [14]: 2.22e-05 h
TIME [15]: 0.000597 h
SMILES: Cc1nn(Cc2ccccc2Cl)c(C)c1CN(C)CC(O)COc1cccc2[nH]c3ccccc3c12 (stereo not given)
Activity [6]: Non-Toxic

IC50 ([1]; read-out: IC50): 31.5 µM
SMILES: Cc1nn(Cc2ccccc2)c(C)c1CN(C)CC(O)COc1cccc2[nH]c3ccccc3c12 (stereo not given)

IC50 ([1]; read-out: IC50): 51.5 µM
SMILES: Cc1ccc(OCCC(O)CN(C)Cc2c(C)nn(Cc3ccccc3Cl)c2C)cc1 (stereo not given)

IC50 ([1]; read-out: IC50): 15.1 µM
SMILES: Cc1nn(Cc2ccccc2Cl)c(C)c1CN(C)CC(O)CCOc1cccc2[nH]c3ccccc3c12 (stereo not given)

IC50 [1]: Not Active
SMILES: CCOc1ccc(OCCC(O)CNCCOc2ccccc2OC)cc1 (stereo not given)

IC50 ([1]; read-out: IC50): 55.4 µM
SMILES: Cc1nn(Cc2ccccc2Cl)c(C)c1CN(C)CC(O)CCOc1ccc(F)cc1 (stereo not given)

IC50 ([1]; read-out: IC50): 21.1 µM
SMILES: O=C(c1ccccc1)c1cc(Cl)ccc1NCC(O)COc1cccc2[nH]c3ccccc3c12 (stereo not given)

IC50 [1]: Not Active
SMILES: Cc1nn(Cc2ccccc2Cl)cc1CN(C)CC(O)COc1cccc2[nH]c3ccccc3c12 (stereo not given)

IC50 ([1]; read-out: IC50): 34.2 µM
Ratio [2]: 0.73
Ratio [3]: 0.75
SMILES: CCOc1ccc(OCC(O)CN(C)Cc2c(C)nn(Cc3ccccc3Cl)c2C)cc1 (stereo not given)

IC50 ([1]; read-out: IC50): 12.4 µM
SMILES: OC(CNc1ccc2c(c1)-c1ccccc1C2)COc1cccc2[nH]c3ccccc3c12 (stereo not given)

IC50 ([1]; read-out: IC50): 26 µM
SMILES: CCc1ccc(OCCC(O)CN(C)Cc2c(C)nn(Cc3ccccc3Cl)c2C)cc1 (stereo not given)

IC50 ([1]; read-out: IC50): 28.5 µM
SMILES: OC(CNc1ccc2ccccc2c1)COc1cccc2[nH]c3ccccc3c12 (stereo not given)

IC50 ([1]; read-out: IC50): 13.6 µM
SMILES: Cc1nn(Cc2ccc(Cl)cc2)c(C)c1CN(C)CC(O)COc1cccc2[nH]c3ccccc3c12 (stereo not given)

IC50 [1]: Not Active
SMILES: CCOc1ccc(OCCC(O)CN(C)Cc2c(C)nn(Cc3ccccc3F)c2C)cc1 (stereo not given)

IC50 ([1]; read-out: IC50): 16.7 µM
SMILES: Cc1nn(Cc2ccccc2Cl)c(C)c1CN(C)CC(O)CCOc1ccc(C(C)(C)C)cc1 (stereo not given)
